Experiments:
[1] = Phase-solubility study of tcyDTDO with BCD; format: physicochemical; settings: BCD with saturated tcyDTDO, 25.0 °C
MDA-MB-468 (EGFR+) cells = assay: MTT cell viability assay; format: cell-based; settings: neat CD, up to concentrations as high as 100 μM
In short: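 MDA-MB-468 cells were treated with test compound alone or as cyclodextrin complexes, then read out by MTT. Complex stocks were made by shake-flask and passed through a 0.45 μm filter. […] Values are the mean of 10 replicates ± standard deviation.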

[2] = cited from earlier work
[3] = advertised; ref Millipore Sigma; cited from earlier work

Row | SMILES | Highest achievable concentration of CD in solution [1] [mM] | Effect on cell viability (MDA-MB-468 (EGFR+) cells) | Cavity volume, literature [2] [Å^3] | Solubility in water [3]
1 | OC[C@H]1O[C@@H]2O[C@H]3[C@H](O)[C@@H](O)[C@@H](O[C@H]4[C@H](O)[C@@H](O)[C@@H](O[C@H]5[C@H](O)[C@@H](O)[C@@H](O[C@H]6[C@H](O)[C@@H](O)[C@@H](O[C@H]7[C@H](O)[C@@H](O)[C@@H](O[C@H]8[C@H](O)[C@@H](O)[C@@H](O[C@H]1[C@H](O)[C@H]2O)O[C@@H]8CO)O[C@@H]7CO)O[C@@H]6CO)O[C@@H]5CO)O[C@@H]4CO)O[C@@H]3CO [BCD, beta-cyclodextrin] | 4.43 | did not have any significant adverse effect on cell viability | 262 | 
2 | CC(O)COC[C@H]1O[C@@H]2O[C@H]3[C@H](O)[C@@H](O)[C@@H](O[C@H]4[C@H](O)[C@@H](O)[C@@H](O[C@H]5[C@H](O)[C@@H](O)[C@@H](O[C@H]6[C@H](O)[C@@H](O)[C@@H](O[C@H]7[C@H](O)[C@@H](O)[C@@H](O[C@H]8[C@H](O)[C@@H](O)[C@@H](O[C@H]1[C@H](O)[C@H]2O)O[C@@H]8COCC(C)O)O[C@@H]7COCC(C)O)O[C@@H]6COCC(C)O)O[C@@H]5COCC(C)O)O[C@@H]4COCC(C)O)O[C@@H]3COCC(C)O (stereo partly drawn) [HPB, 2-hydroxypropyl-beta-cyclodextrin] |  | did not have any significant adverse effect on cell viability |  | roughly 45 g per 100 mL

— paper PMC12124217 (RSC Medicinal Chemistry, 2025)
